Screening results (PubChem BioAssay)
Shown are actives, neighbours in structure and some others; about 2.5% of the full set was active somewhere.
SR-BI DiI-HDL act: activators of SR-BI mediated HDL lipid uptake. AID 504775. CHO ldlA[mSR-BI] cells, DiI-HDL uptake fluorescence, 3 h; 100 = double the neutral-control signal. activation, % at 12.5 µM. 320,000 compounds, 0.096% hits;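 active = mean replicate activation of at least 60% and every replicate at or above 60%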;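 note: 0% = median plate neutral-control signal and 100% = twice that signal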
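Material: SR-BI-overexpressing, LDLR-lacking CHO cells | Dosing: Single compound concentration, delivered by pin transfer | Probe or stimulus: Labelled HDL, 10 µg/mL | Signal: Bottom-read cell fluorescence after medium removal, ex 550/em 595 nm | Schedule: 3 h, 37 °C | Evaluation: HDL uptake via cellular fluorescence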
TAG inh: reduces triacylglycerol accumulation in H9c2 cells. inhibition, % at 12.5 µM. Nile Red lipid (TAG) fluorescence; cells loaded with 200 µM oleic acid. 230,000 compounds, 0.66% hits;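 active = pattern-corrected inhibition of lipid staining of at least 50% with the nuclear-stain viability signal not falling by more than 50%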;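 note: 0% = DMSO wells and 100% = triacsin C control wells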
Vif inh: HIV Vif inhibition; HEK293T cells, Vif self-association by quenched fluorescence, imaging, 24 h; inhibition, % at 7.49 µM; 340,000 compounds, 0.35% hits; AID 602346; in the data active = inhibition above about 50%, passing the limit was not always enough
SMARCA2 activ: increases SMARCA2 function in MMTV reporter cells. MG213 cells, MMTV-luciferase reporter, dexamethasone, overnight. activation, % at 9.1 µM. 370,000 compounds, 1% hits; in the data active = activation above about 7.8%;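 note: 0% = vehicle wells and 100% = reference activator wells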
SR-BI HDL uptake: inhibitors of mouse SR-BI mediated HDL lipid uptake; ldlA[mSR-BI] CHO cells, DiI-HDL uptake fluorescence, 3 h; inhibition, % at 12.5 µM; 320,000 compounds, 0.96% hits; AID 488896;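 active = mean replicate inhibition of at least 70% and a set share of replicates each scoring 70 or more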;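 note: 0% = median of neutral control wells and 100% = median of positive control wells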
Target sequence (Q61009 whole entry, looked up): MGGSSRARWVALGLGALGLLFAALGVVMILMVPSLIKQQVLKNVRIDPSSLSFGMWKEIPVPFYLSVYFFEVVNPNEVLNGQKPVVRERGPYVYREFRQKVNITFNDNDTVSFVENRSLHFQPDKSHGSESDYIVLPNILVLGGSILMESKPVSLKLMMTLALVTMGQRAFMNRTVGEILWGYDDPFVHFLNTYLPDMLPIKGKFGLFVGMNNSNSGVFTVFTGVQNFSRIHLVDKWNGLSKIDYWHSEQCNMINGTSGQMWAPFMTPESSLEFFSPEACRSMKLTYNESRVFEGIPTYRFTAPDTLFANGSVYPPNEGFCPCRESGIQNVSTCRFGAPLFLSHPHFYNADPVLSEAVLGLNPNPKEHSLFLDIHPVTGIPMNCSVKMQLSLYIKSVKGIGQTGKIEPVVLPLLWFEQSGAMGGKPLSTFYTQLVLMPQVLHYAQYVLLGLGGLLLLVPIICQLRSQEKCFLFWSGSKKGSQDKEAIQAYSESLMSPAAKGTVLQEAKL
SMARCA2 act conf: SMARCA2 activation, confirmation screen; shares compounds with SMARCA2 activ; MG213 cells, MMTV-luciferase with dexamethasone, luminescence, overnight; MG213 cells expressing E1A, Rb sequestered; DMSO wells 0%, reference activator 100%; activation, % at 9.1 µM; 3,500 compounds, 30% hits;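 active = activation above its plate's cutoff, the mean activation of tested wells plus 3 SD, cut at about 7.9% in these data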
GAL4-VP16 Luc: GAL4-VP16 reporter activation counter-screen | shares compounds with SMARCA2 activ | HEK293 GAL4-VP16 pG5luc reporter, luciferase luminescence; scaled: DMSO wells 0%, SAHA wells 100% | activation, % at 9.1 µM | 3,500 compounds, 41% hits | AID 686939;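 active = activation above the solvent-only control well mean plus 3 SD, averaged across control plates, cut at about 5.2% in these data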
Numbers without * were called inactive.

How did S=C(N=Nc1ccccc1)NNc1ccccc1 do in these assays?
SR-BI DiI-HDL act: -34.2; TAG inh: 39.0; Vif inh: -1.8; SMARCA2 activ: 10.3*; SR-BI HDL uptake: 34.2; SMARCA2 act conf: 13.7*; GAL4-VP16 Luc: 7.7*

What do the screens show for `COc1cc(-c2cc(=O)c3c(O)cc(O)cc3o2)cc(OC)c1OC`?
Vif inh: inconclusive; SMARCA2 activ: 0.4

Results for CN(C)C(=O)c1cccc(-c2cnc3c(NC=O)cc(-c4ccccc4Cl)cn23)c1 ?
TAG inh: -1.7; Vif inh: -1.9; SMARCA2 activ: 9.8*; SMARCA2 act conf: 19.5*; GAL4-VP16 Luc: 3.8

Results for Cc1ccc(-c2cc(NC(=O)Cc3c[nH]c4ccccc34)ccc2N(C)c2cccnc2)cc1 ?
SMARCA2 activ: 1.1

What do the screens show for `COC(=O)[C@]12C[C@H](CC(=O)N3CCN(C(=O)c4ccco4)CC3)C(=O)N(Cc3cccc4ccccc34)C1=C[C@H](C(C)C)O[C@@H]2C1CC1`?
SMARCA2 activ: -1.4

Results for CC12CCC(O)CC1=CCC1C2CCC2(C)C1CCC21CCC(=O)O1 (stereo not given) ?
SR-BI DiI-HDL act: 22.0; Vif inh: -7.9; SMARCA2 activ: -4.6; SR-BI HDL uptake: -22.0

How did COC(=O)C1CN(Cc2ccc(Cl)cc2)CCS(=O)(=O)N1Cc1cn(Cc2ccc(Cl)cc2)nn1 (stereo not given) do in these assays?
SMARCA2 activ: 0.7

How did Cc1cc(N2CCNC[C@H]2C)ccc1N1CCS(=O)(=O)CC1 do in these assays?
SMARCA2 activ: 2.5

Results for O=C(COc1ccc(F)cc1)N1CCC(c2ccccc2)C1 (stereo not given) ?
SR-BI DiI-HDL act: -2.0; TAG inh: -5.0; SMARCA2 activ: 8.4*; SR-BI HDL uptake: 2.0; SMARCA2 act conf: 5.2; GAL4-VP16 Luc: 7.9*

How did CCN(CC)C(=N)/C(C#N)=N/Nc1ccccc1 do in these assays?
TAG inh: -3.9; Vif inh: 9.4; SMARCA2 activ: 12.9*; SMARCA2 act conf: 6.7; GAL4-VP16 Luc: 1.3

What do the screens show for `CCCCNC(=O)CCC(=O)Nc1ccc2nc(N3CCOCC3)cc(C)c2c1`?
SR-BI DiI-HDL act: -11.1; TAG inh: 4.0; Vif inh: -12.5; SMARCA2 activ: 3.4; SR-BI HDL uptake: 11.1

What do the screens show for `CCn1cc(Br)c(C(=O)Nc2cccc(SC)c2)n1`?
SR-BI DiI-HDL act: -11.5; Vif inh: -4.9; SMARCA2 activ: 8.0*; SR-BI HDL uptake: 11.5; SMARCA2 act conf: 4.1; GAL4-VP16 Luc: 3.6

How did COc1ccc(NC(=O)C(=O)Nc2cccc3cccnc23)cc1OC do in these assays?
SR-BI DiI-HDL act: -7.0; Vif inh: 10.7; SMARCA2 activ: -0.4; SR-BI HDL uptake: 7.0

Results for COc1cc(/C=N/NC(=S)NC2CC3CCC2C3)ccc1O (stereo not given) ?
SR-BI DiI-HDL act: -57.6; TAG inh: 1.9; Vif inh: -1.5; SMARCA2 activ: 9.4*; SR-BI HDL uptake: 57.6; SMARCA2 act conf: 7.1; GAL4-VP16 Luc: 3.2

Results for Cn1sc2ccccc2c1=O ?
TAG inh: 13.4; Vif inh: 1.5; SMARCA2 activ: 12.8*; SMARCA2 act conf: 16.4*; GAL4-VP16 Luc: 2.4

How did C[C@H]1CN(C(=O)OC(C)(C)C)CCN1c1ccc(N2CC[C@@H](O)C2)c(C#N)c1 do in these assays?
SMARCA2 activ: 4.4

Results for OC1CCCN(Cc2ccc3ccc4cccc5ccc2c3c45)C1 (stereo not given) ?
SR-BI DiI-HDL act: -2.7; Vif inh: -4.8; SMARCA2 activ: 11.1*; SR-BI HDL uptake: 2.7; SMARCA2 act conf: 25.1*; GAL4-VP16 Luc: 1.1

Results for COc1cccc(NC(=O)COc2ccc(Br)c(C)c2)c1 ?
SR-BI DiI-HDL act: 9.6; Vif inh: -3.0; SMARCA2 activ: 9.9*; SR-BI HDL uptake: -9.6; SMARCA2 act conf: 7.0; GAL4-VP16 Luc: 4.2

What do the screens show for `Cn1cnc([N+](=O)[O-])c1Cl`?
SR-BI DiI-HDL act: 14.4; TAG inh: -2.0; Vif inh: -9.1; SMARCA2 activ: -5.1; SR-BI HDL uptake: -14.4

What do the screens show for `Cc1cc(C(=O)O[C@H]2CCC[C@]3(C(=O)N(Cc4ccccc4)c4ccccc43)[C@H]2NC(=O)CCc2ccccc2)no1`?
SMARCA2 activ: -4.6

How did Cc1ccccc1C(=O)NNC(=O)c1ccc(Br)cc1 do in these assays?
SR-BI DiI-HDL act: -7.1; Vif inh: 30.6; SMARCA2 activ: 9.0*; SR-BI HDL uptake: 7.1; SMARCA2 act conf: 4.7; GAL4-VP16 Luc: 5.5*

How did Nn1c(SCC(=O)N2c3ccccc3Sc3ccc(Cl)cc32)nnc1-c1cc(-c2ccc(F)cc2)n[nH]1 do in these assays?
SMARCA2 activ: -6.0

What do the screens show for `CCOC(=O)c1sc(N/N=C/c2ccccc2)nc1C`?
SR-BI DiI-HDL act: -9.9; TAG inh: 16.5; Vif inh: -2.9; SMARCA2 activ: 8.7*; SR-BI HDL uptake: 9.9; SMARCA2 act conf: 21.0*; GAL4-VP16 Luc: 13.3*

Results for Cc1cc(N2CCNC[C@@H]2C)ccc1N1C[C@@H](C)O[C@@H](C)C1 ?
SMARCA2 activ: -1.4

What do the screens show for `O=C(N[C@@H](Cc1cccnc1)C(=O)N1CCC[C@H]1C(=O)NCc1ccccc1)c1ccc(Cl)c(Cl)c1`?
SMARCA2 activ: -1.5

Results for Clc1cc2c(c(Cn3cnc4ccccc43)c1)OCOC2 ?
SR-BI DiI-HDL act: -5.6; TAG inh: -2.4; Vif inh: -24.6; SMARCA2 activ: 1.2; SR-BI HDL uptake: 5.6

What do the screens show for `C=C1C(=O)[C@]23C[C@H]1CCC2[C@]1(C)C(=O)CC[C@@](C)(C(=O)O)C1C[C@@H]3O` (stereo not given in full)?
Vif inh: 0.2; SMARCA2 activ: 31.1*; SMARCA2 act conf: 47.0*; GAL4-VP16 Luc: 0.1

Results for COc1ccccc1C(=O)NNC(=O)c1ccc2ccccc2c1O ?
TAG inh: 7.6; Vif inh: -2.2; SMARCA2 activ: 1.1

Results for CCOC(=O)c1c(CN(C)C)n(C)c2c(O)c(N=NC(N)=O)c3ccc(Br)cc3c12 ?
SR-BI DiI-HDL act: -14.3; Vif inh: -8.7; SMARCA2 activ: 9.1*; SR-BI HDL uptake: 14.3; SMARCA2 act conf: 2.7; GAL4-VP16 Luc: 6.3*

How did O=C(/C=C/c1ccccc1Cl)Nc1ccc(-c2nnc3n2CCCCC3)cc1 do in these assays?
SR-BI DiI-HDL act: 8.7; Vif inh: -5.5; SMARCA2 activ: 10.3*; SR-BI HDL uptake: -8.7; SMARCA2 act conf: -4.1; GAL4-VP16 Luc: -0.9

How did CCN(CCC(=O)Nc1cc([N+](=O)[O-])ccc1OC)Cc1ccccc1 do in these assays?
SR-BI DiI-HDL act: -13.6; TAG inh: -6.5; Vif inh: -6.5; SMARCA2 activ: 9.7*; SR-BI HDL uptake: 13.6; SMARCA2 act conf: -1.8; GAL4-VP16 Luc: 0.2
